Test results published in ChEMBL document CHEMBL4406897 (Bioorg Med Chem, 2019).

Tests used:
[1] = target: T1, Dihydrofolate reductase (Homo sapiens, UniProt P00374); assay: Inhibition of human dihydrofolate reductase using dihydrofolate as substrate in presence of NADPH by UV-vis spectrophotometry analysis
T1 sequence (P00374 whole entry): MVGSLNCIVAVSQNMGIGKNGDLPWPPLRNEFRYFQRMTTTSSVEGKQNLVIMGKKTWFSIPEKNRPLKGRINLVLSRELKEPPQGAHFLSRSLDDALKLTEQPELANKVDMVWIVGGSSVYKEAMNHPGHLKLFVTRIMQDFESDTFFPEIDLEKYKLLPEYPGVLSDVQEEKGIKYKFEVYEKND

[2] = system: Plasmodium falciparum; assay: (§1) Antimalarial activity against Plasmodium falciparum TM4/8.2 infected in human erythrocytes assessed as reduction in [3H]-hypoxanthine incorporation pretreated for 24 hrs followed by [3H]-hypoxanthine addition measured after 18 hrs by liquid scintillation counting method; assay type: functional, organism-based
[3] = system: Plasmodium falciparum; assay: as §1, with “against pyrimethamine-resistant” for “against”, “V1/S expressing Dihydrofolate reductase N51I/C59R/S108N/I164L mutant” for “TM4/8.2”, “18” for “24”, “24” for “18”; assay type: functional, organism-based
Method in brief: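 P. falciparum V1/S kept in continuous culture in human erythrocytes at 37 °C under 3% CO2. Growth inhibition was read as [3H]-hypoxanthine incorporation.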

[4] = Competitive inhibition of Plasmodium falciparum dihydrofolate reductase N51I/C59R/S108N/I164L quadruple mutant expressed in Escherichia coli BL21(DE3)pLysS using dihydrofolate as substrate in presence of NADPH by UV-vis spectrophotometry analysis
Method in brief: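 Quadruple-mutant PfDHFR expressed from a pET plasmid in E. coli BL21(DE3)pLysS, induced with 0.4 mM IPTG at 20 °C for 20 h. Cells lysed by French press at 18,000 psi. Enzyme purified on methotrexate-Sepharose in 20 mM potassium phosphate pH 7.0 with 50 mM KCl, 10 mM DTT, 0.1 mM EDTA and 20% glycerol. Activity read spectrophotometrically at 25 °C. Ki measured in microplate format, assuming competitive inhibition.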

[5] = system: Vero; assay: Cytotoxicity against African green monkey Vero cells by sulforhodamine B assay; assay type: cell-based; details: Chlorocebus sabaeus
[6] = Competitive inhibition of wild type Plasmodium falciparum dihydrofolate reductase expressed in Escherichia coli BL21(DE3)pLysS using dihydrofolate as substrate in presence of NADPH by UV-vis spectrophotometry analysis
Method in brief: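 Wild-type PfDHFR expressed from pET plasmid after 0.4 mM IPTG induction at 20 °C for 20 h. Cells lysed by French press at 18,000 psi. Enzyme purified on methotrexate-Sepharose in 20 mM potassium phosphate pH 7.0 with 0.1 mM EDTA, 10 mM DTT, 50 mM KCl and 20% glycerol. Activity read spectrophotometrically at 25 °C. Ki measured in microplate format, assuming competitive inhibition.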

[7] = system: dihydrofolate reductase; assay: Selectivity ratio of Ki for human dihydrofolate reductase to Ki for wild type Plasmodium falciparum TM4/8.2 dihydrofolate reductase; assay type: toxicity; details: read-out: Ratio Ki
[8] = system: dihydrofolate reductase; assay: Selectivity ratio of Ki for human dihydrofolate reductase to Ki for Plasmodium falciparum dihydrofolate reductase N51I/C59R/S108N/I164L quadruple mutant; assay type: toxicity; details: read-out: Ratio Ki
[9] = system: Plasmodium falciparum; assay: Ratio of compound IC50 to pyrimethamine IC50 for antimalarial activity against Plasmodium falciparum TM4/8.2 infected in human erythrocytes; assay type: functional
[10] = system: Plasmodium falciparum; assay: Ratio of compound IC50 to pyrimethamine IC50 for antimalarial activity against Plasmodium falciparum V1/S infected in human erythrocytes; assay type: functional
[11] = Selectivity ratio of IC50 for African green monkey Vero cells to IC50 for Plasmodium falciparum TM4/8.2 infected in human erythrocytes; assay type: toxicity, cell-based; details: read-out: Ratio IC50
[12] = Selectivity ratio of IC50 for African green monkey Vero cells to IC50 for Plasmodium falciparum V1/S infected in human erythrocytes; assay type: toxicity, cell-based; details: read-out: Ratio IC50

Structure (SMILES)	Ki ([1]; read-out: Ki)	IC50 [2]	IC50 [3]	Ki [4]	IC50 [5]	Ki [1]	Ki [6]	selectivity ratio [7]	selectivity ratio [8]	Ratio IC50 [9]	Ratio IC50 [10]	selectivity ratio [11]	selectivity ratio [12]
CCc1nc(N)nc(N)c1-c1ccccc1	10.4 nM	720 nM	> 50000 nM	–	–	–	–	–	–	–	–	–	–
Cl.Nc1nc(N)c(-c2cccc(Cl)c2)c(CCCCCOc2ccccc2)n1	18.4 nM	430 nM	9170 nM	3.2 nM	7210 nM	–	–	–	–	–	–	–	–
Cl.Nc1nc(N)c(-c2ccccc2)c(COc2cccc(OCCCC(=O)O)c2)n1	556 nM	5240 nM	31100 nM	–	> 50000 nM	–	–	–	–	–	–	–	–
CCOC(=O)CCCOc1ccccc1CCc1nc(N)nc(N)c1-c1cccc(Cl)c1	23.4 nM	710 nM	5240 nM	–	8130 nM	–	–	–	–	–	–	–	–
Cl.Nc1nc(N)c(-c2cccc(Cl)c2)c(CCCCOc2cccc(OCC(=O)O)c2)n1	13.4 nM	43 nM	1420 nM	0.72 nM	> 50000 nM	–	–	–	–	–	–	–	–
Cl.Nc1nc(N)c(-c2ccccc2)c(CCCOc2cccc(OCC(=O)O)c2)n1	18.2 nM	71 nM	2710 nM	0.5 nM	> 10000 nM	–	–	–	–	–	–	–	–
Cl.Nc1nc(N)c(-c2cccc(Cl)c2)c(CCc2ccccc2OCCCc2ccccc2)n1	–	6250 nM	5500 nM	–	650 nM	Active	–	–	–	–	–	–	–
Cl.Nc1nc(N)c(-c2ccccc2)c(COc2cccc(OCC(=O)O)c2)n1	509 nM	52600 nM	> 100000 nM	–	> 100000 nM	–	–	–	–	–	–	–	–
Cl.Nc1nc(N)c(-c2cccc(Cl)c2)c(CCc2ccccc2OCc2ccccc2)n1	14.4 nM	1940 nM	4810 nM	3.06 nM	400 nM	–	–	–	–	–	–	–	–
Cl.Nc1nc(N)c(-c2cccc(Cl)c2)c(CCCOc2cccc(OCCCC(=O)O)c2)n1	19.6 nM	49 nM	440 nM	0.98 nM	> 10000 nM	–	–	–	–	–	–	–	–
Cl.Nc1nc(N)c(-c2cccc(Cl)c2)c(CCCCOc2cccc(OCCCC(=O)O)c2)n1	21.7 nM	51 nM	3000 nM	0.93 nM	> 100000 nM	–	–	–	–	–	–	–	–
Cl.Nc1nc(N)c(-c2ccccc2)c(CCCCCOc2ccccc2)n1	32.9 nM	380 nM	7890 nM	3.61 nM	7910 nM	–	0.3 nM	110	9.11	4.75	0.08	20.8	1
Cl.Nc1nc(N)c(-c2cccc(Cl)c2)c(COc2cccc(OCCCC(=O)O)c2)n1	74.2 nM	1800 nM	6200 nM	–	> 100000 nM	–	–	–	–	–	–	–	–
Cl.Nc1nc(N)c(-c2ccccc2)c(CCc2ccccc2OCc2ccccc2)n1	22.1 nM	650 nM	4370 nM	–	1870 nM	–	–	–	–	–	–	–	–
Cl.Nc1nc(N)c(-c2ccccc2)c(CCCCOc2ccccc2)n1	48.7 nM	360 nM	11200 nM	1.73 nM	15400 nM	–	–	–	–	–	–	–	–
CCOC(=O)CCCOc1ccccc1CCc1nc(N)nc(N)c1-c1ccccc1.Cl	32.4 nM	1250 nM	> 10000 nM	–	> 10000 nM	–	–	–	–	–	–	–	–
Cl.Nc1nc(N)c(-c2ccccc2)c(CCCCOc2cccc(OCCCC(=O)O)c2)n1	34.8 nM	71 nM	3910 nM	1.24 nM	> 100000 nM	–	–	–	–	–	–	–	–
Cl.Nc1nc(N)c(-c2ccccc2)c(CCCOc2ccccc2)n1	12.5 nM	130 nM	15100 nM	1.37 nM	1390 nM	–	–	–	–	–	–	–	–
Cl.Nc1nc(N)c(-c2ccccc2)c(CCc2ccccc2OCCCc2ccccc2)n1	27.3 nM	6730 nM	6150 nM	–	4960 nM	–	–	–	–	–	–	–	–
Cl.Nc1nc(N)c(-c2cccc(Cl)c2)c(CCCCOc2ccccc2)n1	12.8 nM	340 nM	6940 nM	1.49 nM	5150 nM	–	–	–	–	–	–	–	–
Cl.Nc1nc(N)c(-c2cccc(Cl)c2)c(CCCOc2ccccc2)n1	8.72 nM	170 nM	3420 nM	1.16 nM	470 nM	–	0.24 nM	36.3	7.52	2.13	0.03	2.76	0.14
Cl.Nc1nc(N)c(-c2cccc(Cl)c2)c(COc2cccc(OCC(=O)O)c2)n1	52.4 nM	6010 nM	11400 nM	–	> 10000 nM	–	–	–	–	–	–	–	–
Cl.Nc1nc(N)c(-c2ccccc2)c(CCCOc2cccc(OCCCC(=O)O)c2)n1	29.1 nM	52 nM	540 nM	1.26 nM	> 25000 nM	–	–	–	–	–	–	–	–
Cl.Nc1nc(N)c(-c2ccccc2)c(CCCCOc2cccc(OCC(=O)O)c2)n1	46 nM	58 nM	> 1000 nM	1.04 nM	> 1000 nM	–	0.5 nM	91.9	44.2	0.73	0.01	> 17.2	–
Cl.Nc1nc(N)c(-c2cccc(Cl)c2)c(CCCOc2cccc(OCC(=O)O)c2)n1	13.6 nM	48 nM	430 nM	0.41 nM	> 50000 nM	–	–	–	–	–	–	–	–
CCc1nc(N)nc(N)c1-c1ccc(Cl)cc1 [PYRIMETHAMINE]	–	–	> 100000 nM	385 nM	–	–	0.6 nM	–	–	–	–	–	–
